Data: ChEMBL document CHEMBL4261531, “Synthesis of thioether andrographolide derivatives and their inhibitory effect against cancer cells” (Medchemcomm, 2017)
Values belong to the compound of their own block, whether it stands above or below them.

Columns and labels:
PC-3 = assay: Growth inhibition of human PC3 cells after 48 hrs by MTT assay; type: functional, cell-based; details: PC-3, 48 h
In short: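 PC-3 human prostate cancer cells exposed to compounds, with viability read by MTT assay; taxol served as the positive control.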

MDA-MB-231 = assay: Growth inhibition of human MDA-MB-231 cells after 48 hrs by MTT assay; type: functional, cell-based; details: MDA-MB-231, 48 h
Vero = assay: Cytotoxicity against African green monkey Vero cells at 100 uM after 48 hrs by MTT assay; type: cell-based; details: chlorocebus sabaeus
A549 = assay: Growth inhibition of human A549 cells after 48 hrs by MTT assay; type: functional, cell-based; details: A549, 48 h
MCF7 = assay: Growth inhibition of human MCF7 cells after 48 hrs by MTT assay; type: functional, cell-based; details: MCF7, 48 h

Structure (SMILES): C=C1CC[C@@H]2[C@](C)(CO)[C@H](O)CC[C@@]2(C)[C@@H]1CC(Sc1ccc([N+](=O)[O-])cc1)C1=CCOC1=O (some centres undefined)
- IC50 (PC-3): 17 µM

Structure (SMILES): C=C1CC[C@@H]2[C@]3(C)COC(C)(C)O[C@@H]3CC[C@@]2(C)[C@@H]1C/C=C1/C(=O)OC[C@H]1OC(=O)CCCSc1ccc(OC)cc1
- IC50 (PC-3): 18 µM

Structure (SMILES): C=C1CC[C@@H]2[C@]3(C)COC(C)(C)O[C@@H]3CC[C@@]2(C)[C@@H]1C/C=C1/C(=O)OC[C@H]1OC(=O)CCCSc1ccc([N+](=O)[O-])cc1
- IC50 (PC-3): 17 µM

Structure (SMILES): C=C1CC[C@@H]2[C@](C)(CO)[C@H](O)CC[C@@]2(C)[C@@H]1C/C=C1/C(=O)OC[C@H]1OC(=O)CSc1ccc(F)cc1
- IC50 (PC-3): 14 µM

Structure (SMILES): C=C1CC[C@@H]2[C@](C)(CO)[C@H](O)CC[C@@]2(C)[C@@H]1CC(Sc1cccs1)C1=CCOC1=O (some centres undefined)
- IC50 (PC-3): 15 µM

Structure (SMILES): C=C1CC[C@@H]2[C@](C)(CO)[C@H](O)CC[C@@]2(C)[C@@H]1CC(Sc1nccs1)C1=CCOC1=O (some centres undefined)
- IC50 (PC-3): 14 µM

Structure (SMILES): C=C1CC[C@@H]2[C@]3(C)COC(C)(C)O[C@@H]3CC[C@@]2(C)[C@@H]1C/C=C1/C(=O)OC[C@H]1OC(=O)CSc1cccs1
- IC50 (PC-3): 15 µM

Structure (SMILES): C=C1CC[C@@H]2[C@](C)(CO)[C@H](O)CC[C@@]2(C)[C@@H]1C/C=C1/C(=O)OCC1OC(=O)CSc1ccc(F)cc1 (some centres undefined)
- IC50 (PC-3): 13 µM

Structure (SMILES): CC(=O)O[C@H]1C(=O)[C@@]2(C)[C@H]([C@H](OC(=O)c3ccccc3)[C@]3(O)C[C@H](OC(=O)[C@H](O)[C@@H](NC(=O)c4ccccc4)c4ccccc4)C(C)=C1C3(C)C)[C@]1(OC(C)=O)CO[C@@H]1C[C@@H]2O [PACLITAXEL]
- IC50 (PC-3): 7 µM

Structure (SMILES): C=C1CC[C@@H]2[C@]3(C)COC(C)(C)O[C@@H]3CC[C@@]2(C)[C@@H]1CC(Sc1ccccc1)C1=CCOC1=O (some centres undefined)
- IC50 (PC-3): 12 µM

Structure (SMILES): C=C1CC[C@@H]2[C@]3(C)COC(C)(C)O[C@@H]3CC[C@@]2(C)[C@@H]1CC(Sc1ccc([N+](=O)[O-])cc1)C1=CCOC1=O (some centres undefined)
- IC50 (PC-3): 12 µM

Structure (SMILES): C=C1CC[C@@H]2[C@](C)(CO)[C@H](O)CC[C@@]2(C)C1C/C=C1/C(=O)OC[C@H]1OC(=O)CCCSc1ccc(C)cc1 (single isomer, unassigned)
- IC50 (PC-3): 16 µM

Structure (SMILES): C=C1CC[C@@H]2[C@]3(C)COC(C)(C)O[C@@H]3CC[C@@]2(C)[C@@H]1C[C@H](Sc1cccs1)C1=CCOC1=O
- IC50 (MDA-MB-231): 8 µM
- Activity (Vero): Non-Toxic
- IC50 (PC-3): 9 µM
- IC50 (A549): 20 µM
- IC50 (MCF7): 5 µM

Structure (SMILES): C=C1CC[C@@H]2[C@](C)(CO)[C@H](O)CC[C@@]2(C)[C@@H]1C/C=C1/C(=O)OC[C@H]1OC(=O)CSc1ccc([N+](=O)[O-])cc1
- IC50 (PC-3): 17 µM

Structure (SMILES): C=C1CC[C@@H]2[C@](C)(CO)[C@H](O)CC[C@@]2(C)C1C/C=C1/C(=O)OC[C@H]1OC(=O)CCCSc1cccs1 (single isomer, unassigned)
- IC50 (PC-3): 16 µM

Structure (SMILES): C=C1CC[C@@H]2[C@]3(C)COC(C)(C)O[C@@H]3CC[C@@]2(C)[C@@H]1C[C@@H](Sc1cccs1)C1=CCOC1=O
- IC50 (PC-3): 20 µM

Structure (SMILES): C=C1CC[C@@H]2[C@]3(C)COC(C)(C)O[C@@H]3CC[C@@]2(C)[C@@H]1CC(Sc1ccc(F)cc1)C1=CCOC1=O (some centres undefined)
- IC50 (PC-3): 13 µM

Structure (SMILES): C=C1CC[C@@H]2[C@]3(C)COC(C)(C)O[C@@H]3CC[C@@]2(C)[C@@H]1CC(Sc1ncccn1)C1=CCOC1=O (some centres undefined)
- IC50 (MDA-MB-231): 9 µM
- Activity (Vero): Non-Toxic
- IC50 (PC-3): 7 µM
- IC50 (A549): 20 µM
- IC50 (MCF7): 7 µM

Structure (SMILES): C=C1CC[C@@H]2[C@](C)(CO)[C@H](O)CC[C@@]2(C)[C@@H]1C/C=C1/C(=O)OC[C@H]1OC(=O)CSc1ccc(C)cc1
- IC50 (PC-3): 27 µM

Structure (SMILES): C=C1CC[C@@H]2[C@](C)(CO)[C@H](O)CC[C@@]2(C)[C@@H]1CC(Sc1ncccn1)C1=CCOC1=O (some centres undefined)
- IC50 (MDA-MB-231): 16 µM
- Activity (Vero): Non-Toxic
- IC50 (PC-3): 7 µM
- IC50 (A549): 9 µM
- IC50 (MCF7): 23 µM

Structure (SMILES): C=C1CC[C@@H]2[C@](C)(CO)[C@H](O)CC[C@@]2(C)C1C/C=C1/C(=O)OC[C@H]1OC(=O)CCCSc1ccccn1 (single isomer, unassigned)
- IC50 (PC-3): 14 µM

More lines, main results first:

- IC50 (PC-3): 14 µM
Structure (SMILES): C=C1CC[C@@H]2[C@](C)(CO)[C@H](O)CC[C@@]2(C)[C@@H]1CC(Sc1ccccc1)C1=CCOC1=O (some centres undefined)

- IC50 (PC-3): 18 µM
Structure (SMILES): C=C1CC[C@@H]2[C@](C)(CO)[C@H](O)CC[C@@]2(C)[C@@H]1C/C=C1/C(=O)OC[C@H]1OC(=O)CSc1cccs1

- IC50 (PC-3): 14 µM
Structure (SMILES): C=C1CC[C@@H]2[C@]3(C)COC(C)(C)O[C@@H]3CC[C@@]2(C)[C@@H]1CC(Sc1ccccn1)C1=CCOC1=O (some centres undefined)

- IC50 (PC-3): 19 µM
Structure (SMILES): C=C1CC[C@@H]2[C@](C)(CO)[C@H](O)CC[C@@]2(C)C1C/C=C1/C(=O)OC[C@H]1OC(=O)CCCSc1ccc(OC)cc1 (single isomer, unassigned)

- IC50 (MDA-MB-231): 19 µM
- IC50 (PC-3): 9 µM
- IC50 (A549): 11 µM
- IC50 (MCF7): 10 µM
Structure (SMILES): C=C1CC[C@@H]2[C@]3(C)COC(C)(C)O[C@@H]3CC[C@@]2(C)[C@@H]1C/C=C1/C(=O)OC[C@H]1OC(=O)CSc1ccc([N+](=O)[O-])cc1
- Activity (Vero): Non-Toxic

- IC50 (PC-3): 16 µM
Structure (SMILES): C=C1CC[C@@H]2[C@](C)(CO)[C@H](O)CC[C@@]2(C)[C@@H]1CC(Sc1ccc(F)cc1)C1=CCOC1=O (some centres undefined)

- IC50 (PC-3): 23 µM
Structure (SMILES): C=C1CC[C@@H]2[C@]3(C)COC(C)(C)O[C@@H]3CC[C@@]2(C)[C@@H]1CC(Sc1ccc(C)cc1)C1=CCOC1=O (some centres undefined)

- IC50 (PC-3): 18 µM
Structure (SMILES): C=C1CC[C@@H]2[C@](C)(CO)[C@H](O)CC[C@@]2(C)[C@@H]1CC(Sc1ccccn1)C1=CCOC1=O (some centres undefined)

- IC50 (PC-3): 13 µM
Structure (SMILES): C=C1CC[C@@H]2[C@]3(C)COC(C)(C)O[C@@H]3CC[C@@]2(C)[C@@H]1C/C=C1/C(=O)OC[C@H]1OC(=O)CCCSc1ccc(F)cc1

- IC50 (PC-3): 12 µM
Structure (SMILES): C=C1CC[C@@H]2[C@](C)(CO)[C@H](O)CC[C@@]2(C)C1C/C=C1/C(=O)OC[C@H]1OC(=O)CCCSc1ccc(F)cc1 (single isomer, unassigned)

- IC50 (PC-3): 30 µM
Structure (SMILES): C=C1CC[C@@H]2[C@](C)(CO)[C@H](O)CC[C@@]2(C)[C@@H]1C/C=C1/C(=O)OC[C@H]1O [ANDROGRAPHOLIDE]

- IC50 (PC-3): 14 µM
Structure (SMILES): C=C1CC[C@@H]2[C@]3(C)COC(C)(C)O[C@@H]3CC[C@@]2(C)[C@@H]1C/C=C1/C(=O)OC[C@H]1OC(=O)CCCSc1ccc(C)cc1

- IC50 (MDA-MB-231): 12 µM
- IC50 (PC-3): 10 µM
- IC50 (A549): 31 µM
- IC50 (MCF7): 3 µM
Structure (SMILES): C=C1CC[C@@H]2[C@]3(C)COC(C)(C)O[C@@H]3CC[C@@]2(C)[C@@H]1CC(Sc1nccs1)C1=CCOC1=O (some centres undefined)
- Activity (Vero): Non-Toxic

- IC50 (PC-3): 17 µM
Structure (SMILES): C=C1CC[C@@H]2[C@]3(C)COC(C)(C)O[C@@H]3CC[C@@]2(C)[C@@H]1CC(Sc1ccc(OC)cc1)C1=CCOC1=O (some centres undefined)

- IC50 (MDA-MB-231): 6 µM
- IC50 (PC-3): 9 µM
- IC50 (A549): 23 µM
- IC50 (MCF7): 0.6 µM
Structure (SMILES): C=C1CC[C@@H]2[C@]3(C)COC(C)(C)O[C@@H]3CC[C@@]2(C)[C@@H]1C/C=C1/C(=O)OC[C@H]1OC(=O)CCCSc1ccccn1
- Activity (Vero): Non-Toxic

- IC50 (PC-3): 29 µM
Structure (SMILES): C=C1CC[C@@H]2[C@](C)(CO)[C@H](O)CC[C@@]2(C)[C@@H]1CC(Sc1ccc(C)cc1)C1=CCOC1=O (some centres undefined)

- IC50 (PC-3): 17 µM
Structure (SMILES): C=C1CC[C@@H]2[C@](C)(CO)[C@H](O)CC[C@@]2(C)C1C/C=C1/C(=O)OC[C@H]1OC(=O)CCCSc1ccc([N+](=O)[O-])cc1 (single isomer, unassigned)

- IC50 (PC-3): 15 µM
Structure (SMILES): C=C1CC[C@@H]2[C@](C)(CO)[C@H](O)CC[C@@]2(C)[C@@H]1CC(Sc1ccc(OC)cc1)C1=CCOC1=O (some centres undefined)

- IC50 (PC-3): 11 µM
Structure (SMILES): C=C1CC[C@@H]2[C@]3(C)COC(C)(C)O[C@@H]3CC[C@@]2(C)[C@@H]1C/C=C1/C(=O)OC[C@H]1OC(=O)CSc1ccc(C)cc1

- IC50 (MDA-MB-231): 10 µM
- IC50 (PC-3): 9 µM
- IC50 (A549): 25 µM
- IC50 (MCF7): 0.7 µM
Structure (SMILES): C=C1CC[C@@H]2[C@]3(C)COC(C)(C)O[C@@H]3CC[C@@]2(C)[C@@H]1C/C=C1/C(=O)OC[C@H]1OC(=O)CCCSc1cccs1
- Activity (Vero): Non-Toxic
